Test results taken from ChEMBL document CHEMBL5108039, “Piperazine tethered bergenin heterocyclic hybrids: design, synthesis, anticancer activity, and molecular docking studies” (RSC Med Chem, 2022).
pIC50: −log10 of the molar value. Calls of active or inactive are those of the source. The calls are words filed in the database; no cut-off is given here.

Experiments:
[1] = system: SCC-9; test: Induction of apoptosis in human SCC-9 cells assessed as upregulation of Bax gene expression at 32 uM by qRT-PCR analysis; format: functional, cell-based
[2] = system: CAL-27; test: Induction of apoptosis in human CAL-27 cells assessed as early apoptotic cells at 32 uM incubated for 24 hrs by Annexin V-FITC/PI staining based flow cytometric analysis (reference value: 0.1 %); format: functional
How it was run: (§1)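 CAL27 cells were treated with vehicle, doxorubicin or test compounds at 10–63 μM, and apoptosis was assessed by annexin V–FITC/PI staining with flow cytometry. Cells were scored as live, early apoptotic, late apoptotic or necrotic. The vehicle was DMSO (0.01%).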

[3] = system: CAL-27; test: Induction of apoptosis in human CAL-27 cells assessed as upregulation of Bax gene expression at 16 uM by qRT-PCR analysis; format: functional, cell-based
How it was run: (§2)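 CAL27 cells were treated with test agents at different concentrations. Relative mRNA levels of vimentin, E-cad, Nanog, Oct-4, Bax and Bcl-2 were then quantified by qRT-PCR as apoptosis, EMT and stemness markers.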

[4] = system: CAL-27; test: Induction of apoptosis in human CAL-27 cells assessed as necrotic cells at 32 uM incubated for 24 hrs by Annexin V-FITC/PI staining based flow cytometric analysis (reference value: 0.0 %); format: functional
[5] = system: SCC-9; test: Cell cycle arrest in human SCC-9 cells assessed as accumulation at S phase at 32.4 uM incubated for 24 hrs by flow cytometry (reference value: 14.4 %); format: functional
[6] = system: HCT-15; test: Cytotoxicity against human HCT-15 cells assessed as cell growth inhibition; format: functional, cell-based
How it was run: (§3)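 Compounds were dissolved in sterile DMSO as 10 mg ml−1 stocks and tested for in vitro growth inhibition of human cancer cell lines. Doxorubicin was the standard drug and DMSO (0.01%) the vehicle control. IC50 values are reported as means.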

[7] = system: CAL-27; test: Induction of apoptosis in human CAL-27 cells assessed as necrotic cells at 16 uM incubated for 24 hrs by Annexin V-FITC/PI staining based flow cytometric analysis (reference value: 0.0 %); format: functional; how it was run: as §1
[8] = system: CAL-27; test: Induction of apoptosis in human CAL-27 cells assessed as early apoptotic cells at 16 uM incubated for 24 hrs by Annexin V-FITC/PI staining based flow cytometric analysis (reference value: 0.1 %); format: functional; how it was run: as §1
[9] = system: SCC-9; test: Cell cycle arrest in human SCC-9 cells assessed as accumulation at G2/M phase at 32.4 uM incubated for 24 hrs by flow cytometry (reference value: 14.2 %); format: functional
[10] = system: SCC-9; test: Cytotoxicity against human SCC-9 cells assessed as cell growth inhibition; format: functional, cell-based; how it was run: as §3
[11] = system: CAL-27; test: Induction of apoptosis in human CAL-27 cells assessed as upregulation of E-cad gene expression at 16 uM by qRT-PCR analysis; format: functional, cell-based; how it was run: as §2
[12] = system: SCC-9; test: Cell cycle arrest in human SCC-9 cells assessed as accumulation at G0/G1 phase at 16.2 uM incubated for 24 hrs by flow cytometry (reference value: 70.8 %); format: functional
[13] = system: CAL-27; test: Induction of apoptosis in human CAL-27 cells assessed as downregulation of Nanog gene expression at 32 uM by qRT-PCR analysis; format: functional, cell-based
How it was run: (§4)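 CAL27 cells were treated with test compounds at several concentrations. Relative expression of vimentin, E-cad, Nanog, Oct-4, Bax and BcL-2 was measured by qRT-PCR against vehicle-treated control cells.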

[14] = system: CAL-27; test: Cell cycle arrest in human CAL-27 cells assessed as accumulation at S phase at 16 uM incubated for 24 hrs by flow cytometry (reference value: 3.6 %); format: functional
[15] = system: SCC-9; test: Induction of apoptosis in human SCC-9 cells assessed as early apoptotic cells at 16.2 uM incubated for 24 hrs by Annexin V-FITC/PI staining based flow cytometric analysis (reference value: 2.8 %); format: functional
[16] = system: CAL-27; test: Cell cycle arrest in human CAL-27 cells assessed as accumulation at G2/M phase at 16 uM incubated for 24 hrs by flow cytometry (reference value: 11.9 %); format: functional
[17] = system: CAL-27; test: Cell cycle arrest in human CAL-27 cells assessed as accumulation at G0/G1 phase at 32 uM incubated for 24 hrs by flow cytometry (reference value: 77.6 %); format: functional
[18] = system: SCC-9; test: Induction of apoptosis in human SCC-9 cells assessed as early apoptotic cells at 32.4 uM incubated for 24 hrs by Annexin V-FITC/PI staining based flow cytometric analysis (reference value: 2.8 %); format: functional
[19] = system: CAL-27; test: Induction of apoptosis in human CAL-27 cells assessed as downregulation of BcL-2 gene expression at 16 uM by qRT-PCR analysis; format: functional, cell-based; how it was run: as §4
[20] = system: SCC-9; test: Induction of apoptosis in human SCC-9 cells assessed as downregulation of Nanog gene expression at 32 uM by qRT-PCR analysis; format: functional, cell-based
[21] = system: SCC-9; test: Induction of apoptosis in human SCC-9 cells assessed as downregulation of BcL-2 gene expression at 16 uM by qRT-PCR analysis; format: functional, cell-based
[22] = system: CAL-27; test: Induction of apoptosis in human CAL-27 cells assessed as downregulation of Oct-4 gene expression at 32 uM by qRT-PCR analysis; format: functional, cell-based; how it was run: as §4
[23] = system: SCC-9; test: Induction of apoptosis in human SCC-9 cells assessed as upregulation of E-cad gene expression at 32 uM by qRT-PCR analysis; format: functional, cell-based
[24] = system: CAL-27; test: Cell cycle arrest in human CAL-27 cells assessed as accumulation at G0/G1 phase at 16 uM incubated for 24 hrs by flow cytometry (reference value: 77.6 %); format: functional
[25] = system: SCC-9; test: Induction of apoptosis in human SCC-9 cells assessed as live cells at 32.4 uM incubated for 24 hrs by Annexin V-FITC/PI staining based flow cytometric analysis (reference value: 95.7 %); format: functional

COc1ccc(-c2csc(NC(=O)CN3CCN(Cc4c(O)c(OC)c(O)c5c4C(=O)OC4C5O[C@H](CO)[C@@H](O)[C@@H]4O)CC3)n2)cc1 (stereo not given in full)
Activity [1]: Active | Activity [2]: 2.8% | Activity [3]: Active | Activity [4]: 1.9% | Activity [5]: 12.4% | pIC50 [6]: 4.15 | Activity [7]: 0.9% | Activity [8]: 2.7% | Activity [9]: 10.5% | pIC50 [10]: 4.49 | Activity [11]: Active | Activity [12]: 71.4% | Activity [13]: Active | Activity [14]: 2.1% | Activity [15]: 6.2% | Activity [16]: 12.3% | Activity [17]: 87.1% | Activity [18]: 5.9% | Activity [19]: Active | Activity [20]: Active | Activity [21]: Active | Activity [22]: Active | Activity [23]: Active | Activity [24]: 85.5% | Activity [25]: 42.8%
